Assay results reported in ChEMBL document CHEMBL1759990, “Synthesis and SAR of novel quinazolines as potent and brain-penetrant c-jun N-terminal kinase (JNK) inhibitors” (Bioorg Med Chem Lett, 2011).

How the values were obtained:
[1] = molecular target: Mitogen-activated protein kinase 10 (Homo sapiens, UniProt P53779); experiment: Inhibition of JNK3 by HRTF
Method in brief: (§1)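 HTRF kinase assay with final concentrations of 0.1 nM JNK1 or 0.3 nM JNK3, 0.4 nM biotinylated-ATF2 substrate and 1 mM ATP. Phospho-Thr71-ATF-2 was detected with a Europium-cryptate anti-phospho-Thr71-ATF-2 antibody, with streptavidin-allophycocyanin-XL as acceptor. A 10-point dose-response was run in duplicate and fit to a four-parameter logistic. JNK3 values are means of four or more experiments; JNK1 values are means of two or more.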

[2] = Drug level in mouse brain at 10 mg/kg, ip after 2 hrs; assay type: ADME, organism-based; set-up: dose 10 mg/kg, route intraperitoneal; details: read-out: Drug uptake
Method in brief: (§2)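 Mouse dosed at 10 mg/kg ip. Brain and plasma concentrations (µM) were measured at 2 h.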

[3] = molecular target: Mitogen-activated protein kinase 8 (Homo sapiens, UniProt P45983); experiment: Inhibition of JNK1 by HRTF; method in brief: as §1
[4] = Drug level in mouse plasma at 10 mg/kg, ip after 2 hrs; assay type: ADME, organism-based; set-up: dose 10 mg/kg, route intraperitoneal; details: read-out: Drug uptake; method in brief: as §2
[5] = AUC in rat at 2 mg/kg, po; assay type: ADME, organism-based; set-up: dose 2 mg/kg, route oral; details: plasma
[6] = Volume of distribution in rat at 1 mg/kg, iv; assay type: ADME, organism-based; set-up: dose 1 mg/kg, route intravenous; details: in vivo
[7] = Cmax in rat at 2 mg/kg, po; assay type: ADME, organism-based; set-up: dose 2 mg/kg, route oral; details: in vivo
Rattus norvegicus [8] = experiment: Half life in rat at 1 mg/kg, iv; assay type: ADME, organism-based; set-up: dose 1 mg/kg, route intravenous; details: in vivo
Rattus norvegicus [9] = experiment: Oral bioavailability in rat at 2 mg/kg; assay type: ADME, organism-based; details: in vivo

Sequence of Mitogen-activated protein kinase 10 (P53779 whole entry): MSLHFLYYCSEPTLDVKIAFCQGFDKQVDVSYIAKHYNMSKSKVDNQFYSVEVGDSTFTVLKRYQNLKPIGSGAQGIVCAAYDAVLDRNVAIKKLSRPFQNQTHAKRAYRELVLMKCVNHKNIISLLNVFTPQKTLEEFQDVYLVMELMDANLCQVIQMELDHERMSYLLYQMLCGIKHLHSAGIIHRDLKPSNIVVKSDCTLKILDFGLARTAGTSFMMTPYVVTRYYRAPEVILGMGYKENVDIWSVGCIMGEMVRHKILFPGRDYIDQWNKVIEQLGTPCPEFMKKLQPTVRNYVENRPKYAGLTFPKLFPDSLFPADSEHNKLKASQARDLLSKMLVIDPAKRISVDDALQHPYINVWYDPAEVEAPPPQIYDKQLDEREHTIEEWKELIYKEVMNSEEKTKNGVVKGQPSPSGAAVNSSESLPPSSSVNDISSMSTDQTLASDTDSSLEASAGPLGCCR
Sequence of Mitogen-activated protein kinase 8 (P45983 whole entry): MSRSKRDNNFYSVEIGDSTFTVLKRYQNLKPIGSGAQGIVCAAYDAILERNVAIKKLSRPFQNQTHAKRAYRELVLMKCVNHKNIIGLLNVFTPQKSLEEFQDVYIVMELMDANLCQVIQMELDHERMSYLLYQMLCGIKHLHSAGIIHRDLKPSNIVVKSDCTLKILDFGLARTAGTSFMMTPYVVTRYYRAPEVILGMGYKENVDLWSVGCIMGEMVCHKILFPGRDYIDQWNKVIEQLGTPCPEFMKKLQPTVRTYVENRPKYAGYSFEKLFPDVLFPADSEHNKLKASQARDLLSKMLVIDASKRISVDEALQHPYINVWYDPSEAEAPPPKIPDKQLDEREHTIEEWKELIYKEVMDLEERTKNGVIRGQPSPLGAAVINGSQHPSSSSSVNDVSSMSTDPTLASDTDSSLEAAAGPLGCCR

Row | Compound | IC50 [1] | concentration at 2 h [2] | concentration at 2 h [4] | also measured
1 | c1cc(-n2cnc(N3CCOCC3)n2)ccc1Nc1ncc2ccc(-c3cnoc3)cc2n1 | 700 nM |  |  | 
2 | Cc1ccc(-c2cccc3cnc(Nc4ccc(F)cc4)nc23)cn1 | 170 nM |  |  | 
3 | CC(C)n1cc(-c2ccc3cnc(Nc4ccc(-n5cnc(N6CCOCC6)n5)cc4)nc3c2Cl)cn1 | 63 nM | 7.2 µM | 4.3 µM | 
4 | COc1ccc(-c2cccc3cnc(Nc4ccc(-n5cnc(-c6ccccn6)n5)cc4)nc23)cc1F | 90 nM |  |  | 
5 | Cc1ccc(-c2cccc3cnc(NC4CCC(O)CC4)nc23)cn1 (stereo not given) | 50 nM |  |  | 
6 | Cn1cc(-c2ccc3cnc(Nc4ccc(-n5cnc(N6CCOCC6)n5)cc4)nc3c2)cn1 | 90 nM | 7.17 µM | 17.8 µM | AUC [5]: 6.3 µM·h; Vd [6]: 0.8 L/kg; Cmax [7]: 700 nM; t1/2 (Rattus norvegicus [8]): 3 h; F (Rattus norvegicus [9]): 28%; IC50 [3]: 50 nM
7 | c1ccc(-c2cccc3cnc(Nc4ccc(-n5cnc(N6CCOCC6)n5)cc4)nc23)cc1 | 60 nM | 12.7 µM | 5.2 µM | IC50 [3]: 50 nM
8 | Cc1ccc(-c2ccc3cnc(Nc4ccc(-n5cnc(N6CCOCC6)n5)cc4)nc3c2)cn1 | 730 nM |  |  | 
9 | c1ccc(-c2ccc3cnc(Nc4ccc(-n5cnc(N6CCOCC6)n5)cc4)nc3c2)cc1 | > 20000 nM |  |  | 
10 | c1cc(-n2cnc(N3CCOCC3)n2)ccc1Nc1ncc2ccc(-c3cn[nH]c3)cc2n1 | 50 nM | 1.31 µM | 42.9 µM | IC50 [3]: 40 nM
11 | Cn1cc(-c2ccc3cnc(Nc4ccc(-n5cnc(N6CCOCC6)n5)cc4)nc3c2Cl)cn1 | 40 nM | 8.3 µM | 10.4 µM | AUC [5]: 2.3 µM·h; Vd [6]: 1.4 L/kg; Cmax [7]: 300 nM; t1/2 (Rattus norvegicus [8]): 3 h; F (Rattus norvegicus [9]): 19%
12 | Cn1cc(-c2ccc3cnc(Nc4ccc(-n5cnc(N6CCOCC6)n5)cc4)nc3c2C(F)(F)F)cn1 | 190 nM | 5.6 µM | 8.3 µM | 
13 | COc1ccc(-c2cccc3cnc(Nc4ccc(-n5cnc(N6CCOCC6)n5)cc4)nc23)cc1F | 70 nM | 1.5 µM | 6.1 µM | IC50 [3]: 90 nM
14 | Cc1ccc(-c2cccc3cnc(Nc4ccc5c(c4)OCO5)nc23)cn1 | 60 nM | 1.06 µM | 0.78 µM | 
15 | COc1ccc(-c2cccc3cnc(Nc4ccc(-n5cnc(C)n5)cc4)nc23)cc1F | 80 nM | 7.6 µM | 10.3 µM | 
16 | c1cncc(-c2ccc3cnc(Nc4ccc(-n5cnc(N6CCOCC6)n5)cc4)nc3c2)c1 | 210 nM | 8.1 µM | 26.7 µM | 
17 | c1cc(-n2cnc(N3CCOCC3)n2)ccc1Nc1ncc2ccc(N3CCOCC3)cc2n1 | 4400 nM |  |  | 
18 | Cc1ccc(-c2ncn(-c3ccc(Nc4ncc5ccc(-c6cn[nH]c6)cc5n4)cc3)n2)cn1 | 50 nM |  |  | 
19 | Cc1ccc(-c2cccc3cnc(Nc4ccc(C(=O)N5CCOCC5)cc4)nc23)cn1 | 90 nM |  |  | 
20 | Cn1cc(-c2ccc3cnc(Nc4ccc(-n5cnc(-c6ccccn6)n5)cc4)nc3c2)cn1 | 60 nM | 1.37 µM | 13.1 µM | IC50 [3]: 100 nM

Compounds with a lower IC50 [1], results first:

Row | IC50 [1] | concentration at 2 h [2] | concentration at 2 h [4] | Compound | also measured
21 | 30 nM | 0.23 µM | 2.31 µM | Cc1ccc(-c2cccc3cnc(Nc4ccc(-n5cnc(C)n5)cc4)nc23)cn1 | 
22 | 30 nM | 0.15 µM | 2.7 µM | Cc1ccc(-c2cccc3cnc(Nc4ccc(-n5cnc(N6CCOCC6)n5)cc4)nc23)cn1 | 
23 | 30 nM |  |  | Cc1ccc(-c2cccc3cnc(N[C@H]4CC[C@@H](C(=O)N5CCCC5)CC4)nc23)cn1 | 
24 | 20 nM | 0.23 µM | 2.2 µM | Cn1cc(-c2cccc3cnc(Nc4ccc(-n5cnc(N6CCOCC6)n5)cc4)nc23)cn1 | IC50 [3]: 10 nM
25 | 20 nM | 5 µM | 10.6 µM | Cn1cc(-c2ccc3cnc(Nc4ccc(-n5cnc(N6CCOCC6)n5)cc4)nc3c2C2CC2)cn1 | 
26 | 20 nM | 4.5 µM | 5 µM | Cc1ncn(-c2ccc(Nc3ncc4cccc(-c5nccs5)c4n3)cc2)n1 | IC50 [3]: 10 nM
27 | 10 nM | 7.6 µM | 7.4 µM | Cc1c(-c2cnn(C)c2)ccc2cnc(Nc3ccc(-n4cnc(N5CCOCC5)n4)cc3)nc12 | 
28 | 10 nM | 1.1 µM | 6.4 µM | Cn1cc(-c2ccc3cnc(Nc4ccc(-n5cnc(N6CCOCC6)n5)cc4)nc3c2-c2ccccc2)cn1 | 
29 | 9 nM | 0.22 µM | 6.3 µM | Cn1cc(-c2ccc3cnc(Nc4ccc(-n5cnc(N6CCOCC6)n5)cc4)nc3c2-c2cnn(C)c2)cn1 | 
30 | 7 nM |  |  | c1cc(-c2nccs2)c2nc(Nc3ccc(-n4cnc(N5CCOCC5)n4)cc3)ncc2c1 | IC50 [3]: 30 nM
31 | 4 nM | 4.9 µM | 9.4 µM | COc1c(-c2cnn(C)c2)ccc2cnc(Nc3ccc(-n4cnc(N5CCOCC5)n4)cc3)nc12 | F (Rattus norvegicus [9]): 8%
